Reference: ChEMBL document CHEMBL6177924, “Synthesis and antifungal evaluation of new azole derivatives containing 1,2,3-triazole” (RSC Med Chem, 2025)
In brackets after ≈: the same amount, converted by molar mass. Activity calls are given as the source filed them. The calls are words filed in the database; no cut-off is given here.

Columns and labels:
Candida albicans [1] = assay: Antifungal activity against Candida albicans assessed as inhibition of mycelia formation at 0.53 microg/ml measured after 4 to 8 hrs by inverted microscopic analysis; type: functional, organism-based; conditions: dose 0.53 µg/ml, time 4-8 hrs
In short: (§1)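 Hyphae were induced in SD+10% FBS or in Spider medium. Log-phase cells at 1×10^5 CFU/mL final, 1 mL per well in 24-well plates, 3 wells per group. Drug at 0.27, 0.53 or 1.06 µg/mL, fluconazole, or no-drug control. Incubated at 30 °C; hyphal formation observed and photographed by inverted microscope at 4 h and 8 h.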

Candida albicans [2] = assay: Antifungal activity against Candida albicans SC5314 assessed as inhibition of fungal growth measured up to 48 hrs by time-killing curve analysis; type: functional, organism-based
In short: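 Log-phase cells at 1×10^5 CFU/mL in SDB, 10 mL per group. Drug at 0.27, 0.53 or 1.06 µg/mL, plus fluconazole and untreated controls. Shaken 150 r/min at 30 °C. Samples taken at 0, 4, 8, 12, 24, 36 and 48 h and read at A630, triplicate wells. Absorbance plotted against time.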

Candida albicans [3] = assay: Antibiofilm activity in Candida albicans SC5314 assessed as sparse distribution of fungal cells at 0.53 microg/ml measured after 24 hrs by inverted microscopic analysis; type: functional, organism-based; conditions: dose 0.53 µg/ml
In short: (§2)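 Log-phase C. albicans in RPMI1640+10% FBS at 1×10^5 CFU/mL allowed to adhere in 24-well plates for 90 min at 30 °C; unattached medium removed. 1 mL medium with drug (0.27, 0.53, 1.06 µg/mL) or without drug added; 24 h at 30 °C. Biofilm stained with crystal violet 30 min, washed 3× with PBS, viewed by inverted microscope.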

Candida albicans [4] = assay: Antibiofilm activity in Candida albicans SC5314 assessed as decrease in number of mycelia at 0.27 microg/ml measured after 24 hrs by inverted microscopic analysis; type: functional, organism-based; conditions: dose 0.27 µg/ml; in short: as §2
Candida albicans [5] = assay: Antifungal activity against Candida albicans SC5314 assessed as inhibition of fungal growth measured after 36 hrs by time-killing curve analysis; type: functional, organism-based
In short: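 Log-phase C. albicans at 1×10^5 CFU/mL in SDB, 10 mL cultures with drug (0.27, 0.53, 1.06 µg/mL), fluconazole or no drug. Shaken at 150 r/min, 30 °C. Samples taken at 0, 4, 8, 12, 24, 36 and 48 h for absorbance at 630 nm, triplicate wells. Absorbance plotted against time.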

Candida albicans [6] = assay: Antifungal activity against drug resistant Candida albicans SC5314-FR assessed as inhibition of fungal growth incubated for 24 hrs by CLSI protocol based microdilution method; type: functional
In short: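 Fluconazole-resistant strain derived from SC5314 by fluconazole exposure. Log-phase cells at 1×10^5 CFU/mL in SDB. Drug fivefold serial dilutions, 200–0.064 µg/mL final, DMSO <0.1%, triplicate wells, 200 µL. Incubated 30 °C for 24 h and read at OD630. Growth, blank and fluconazole controls included. Run three times.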

Candida albicans [7] = assay: Induction of morphological changes in Candida albicans assessed as blurred spacing between cell wall and cell membrane at 0.53 microg/ml incubated for 16 to 24 hrs by transmission electron microscopic analysis; type: functional, organism-based; conditions: dose 0.53 µg/ml, time 16-24 hrs
In short: (§3)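 C. albicans at 5×10^5 CFU/mL in SDB shaken with drug (0.27, 0.53, 1.06 µg/mL), fluconazole or no drug at 30 °C, 150 r/min, for 16-24 h. Pellets washed with PBS and fixed in cold 3% paraformaldehyde/2.5% glutaraldehyde at 4 °C, then 1% OsO4. Dehydrated in acetone and embedded in Epon-812. 60-90 nm sections stained with uranyl acetate and lead citrate, imaged by TEM.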

Candida albicans [8] = assay: Induction of morphological changes in Candida albicans assessed as normal cell wall appearance at 0.53 microg/ml incubated for 16 to 24 hrs by transmission electron microscopic analysis; type: functional, organism-based; conditions: dose 0.53 µg/ml, time 16-24 hrs; in short: as §3
Candida albicans [9] = assay: Antifungal activity against Candida albicans assessed as inhibition of yeast state o mycelium state transformation at 0.27 to 1.06 microg/ml measured after 4 to 8 hrs by inverted microscopic analysis; type: functional, organism-based; conditions: dose 0.27-1.06 µg/ml, time 4-8 hrs; in short: as §1

SMILES: O=C(Cn1cc(COC(Cn2ccnc2)c2ccc(Cl)cc2Cl)nn1)c1ccc2ccccc2c1 (centres undefined)
- Activity (Candida albicans [1]): Active; Better Than That Of Fluconazole Group
- Activity (Candida albicans [2]): Active
- Activity (Candida albicans [3]): Active
- Activity (Candida albicans [4]): Active
- Activity (Candida albicans [5]): Dose-dependent-effect
- MIC50 (Candida albicans [6]): 10.9 µg/mL (≈ 21.6 µM)
- Activity (Candida albicans [7]): Active
- Activity (Candida albicans [8]): Active
- Activity (Candida albicans [9]): Active; Better Than That Of Fluconazole Group
